Data published in ChEMBL document CHEMBL1132120, “Identification of highly selective inhibitors of collagenase-1 from combinatorial libraries of diketopiperazines” (J Med Chem, 1999).

Assays:
Interstitial collagenase = target: T1, Interstitial collagenase (Homo sapiens, UniProt P03956); assay: Inhibitory activity against Matrix metalloprotease-1
T1 sequence (P03956 whole entry): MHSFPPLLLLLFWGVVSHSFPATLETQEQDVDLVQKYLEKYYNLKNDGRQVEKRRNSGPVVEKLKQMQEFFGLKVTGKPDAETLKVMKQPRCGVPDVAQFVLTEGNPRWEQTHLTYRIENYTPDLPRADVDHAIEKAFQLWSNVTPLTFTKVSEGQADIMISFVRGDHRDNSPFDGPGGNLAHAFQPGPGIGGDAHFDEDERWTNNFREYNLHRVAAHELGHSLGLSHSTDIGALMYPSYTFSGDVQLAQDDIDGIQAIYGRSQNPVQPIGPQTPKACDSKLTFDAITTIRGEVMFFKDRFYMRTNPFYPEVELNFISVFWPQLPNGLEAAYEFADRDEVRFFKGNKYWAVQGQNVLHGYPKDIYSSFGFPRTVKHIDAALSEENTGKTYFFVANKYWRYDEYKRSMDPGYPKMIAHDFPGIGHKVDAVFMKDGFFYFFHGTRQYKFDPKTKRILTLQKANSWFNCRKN
How it was run: (§1)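 Recombinant enzymes: C-terminally truncated collagenase-1, gelatinase-B and stromelysin. IC50 from nonlinear fit of rate versus inhibitor concentration to v = V0/(1+[I]/IC50). Values are the average of two or more independent determinations, SD ±20% or better.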

[1] = target: Matrix metalloproteinase-9 (Homo sapiens, UniProt P14780); assay: Inhibitory activity against Matrix metalloprotease-9; design: species or system Komagataella pastoris; how it was run: as §1
[2] = Inhibitory activity against stromelysin.; how it was run: as §1

Chain of Matrix metalloproteinase-9 (P14780 whole entry): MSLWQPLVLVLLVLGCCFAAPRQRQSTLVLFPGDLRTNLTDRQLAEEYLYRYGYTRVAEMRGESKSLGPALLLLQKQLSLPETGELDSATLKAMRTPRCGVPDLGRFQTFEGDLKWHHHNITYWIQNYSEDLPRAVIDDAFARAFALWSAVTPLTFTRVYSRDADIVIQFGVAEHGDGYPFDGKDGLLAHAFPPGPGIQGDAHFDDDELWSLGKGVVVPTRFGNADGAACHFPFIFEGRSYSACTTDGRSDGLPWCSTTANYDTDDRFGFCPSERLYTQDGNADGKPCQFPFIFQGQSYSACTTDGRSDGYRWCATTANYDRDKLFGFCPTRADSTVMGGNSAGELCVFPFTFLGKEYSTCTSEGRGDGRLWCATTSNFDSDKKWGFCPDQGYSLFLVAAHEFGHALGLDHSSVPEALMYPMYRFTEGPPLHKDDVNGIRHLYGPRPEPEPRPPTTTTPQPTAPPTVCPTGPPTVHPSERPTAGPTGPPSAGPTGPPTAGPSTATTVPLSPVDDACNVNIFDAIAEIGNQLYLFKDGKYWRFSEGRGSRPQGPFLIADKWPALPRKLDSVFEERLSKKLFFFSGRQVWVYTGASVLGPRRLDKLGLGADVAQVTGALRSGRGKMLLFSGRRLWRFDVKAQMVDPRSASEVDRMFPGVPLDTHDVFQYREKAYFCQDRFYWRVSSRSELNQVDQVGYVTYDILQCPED

IC50 [2] [nM]	SMILES	IC50 (Interstitial collagenase) [nM]	IC50 [1] [nM]
	CC(C)(C)NC(=O)C(Cc1ccccc1)N1C(=O)[C@H](CS)NC(=O)[C@@H]1Cc1ccc([N+](=O)[O-])cc1 (some centres undefined)	37	1200
	CC(C)(C)NC(=O)C(C1CC1)N1C(=O)[C@H](CS)NC(=O)[C@@H]1Cc1ccc([N+](=O)[O-])cc1 (some centres undefined)	37	1180
> 20000	CCCN1C(=O)[C@H](CS)NC(=O)[C@@H]1Cc1ccc([N+](=O)[O-])cc1	65	2900
	COc1ccc(C(C(=O)NC(C)(C)C)N2C(=O)[C@H](CS)NC(=O)[C@@H]2Cc2ccc([N+](=O)[O-])cc2)cc1 (some centres undefined)	21	1300
	CC(C)(C)NC(=O)C(c1ccc(-c2ccccc2)cc1)N1C(=O)[C@H](CS)NC(=O)[C@@H]1Cc1ccc([N+](=O)[O-])cc1 (some centres undefined)	102	4300
	CC(C)(C)NC(=O)C(c1ccccc1)N1C(=O)[C@H](CS)NC(=O)[C@@H]1Cc1ccc([N+](=O)[O-])cc1 (some centres undefined)	25	1300
	CCCCCCCC(C(=O)NC(C)(C)C)N1C(=O)[C@H](CS)NC(=O)[C@@H]1Cc1ccc([N+](=O)[O-])cc1 (some centres undefined)	36	1500
> 20000	O=C1N[C@@H](CS)C(=O)N(Cc2ccc3ccccc3n2)[C@H]1Cc1ccc([N+](=O)[O-])cc1	74	1700
	CC(C)CC(C(=O)NC(C)(C)C)N1C(=O)[C@H](CS)NC(=O)[C@@H]1Cc1ccc([N+](=O)[O-])cc1 (some centres undefined)	24	570
	CC(C)(C)NC(=O)C(c1ccc(Oc2ccccc2)cc1)N1C(=O)[C@H](CS)NC(=O)[C@@H]1Cc1ccc([N+](=O)[O-])cc1 (some centres undefined)	108	4400
	CCc1ccc(C(C(=O)NC(C)(C)C)N2C(=O)[C@H](CS)NC(=O)[C@@H]2Cc2ccc([N+](=O)[O-])cc2)cc1 (some centres undefined)	41	2600
3800	COc1ccc(CN2C(=O)[C@H](CS)NC(=O)[C@@H]2CC2CCCCC2)cc1		
> 40000	CCCN1C(=O)[C@H](CS)NC(=O)[C@@H]1Cc1ccc(NC(C)=O)cc1	> 40000	> 40000
4000	COc1ccc(CN2C(=O)[C@H](CS)NC(=O)[C@@H]2Cc2ccccc2)cc1	110	400
	CCCCOc1ccc(C(C(=O)NC(C)(C)C)N2C(=O)[C@H](CS)NC(=O)[C@@H]2Cc2ccc([N+](=O)[O-])cc2)cc1 (some centres undefined)	73	3200
> 40000	COc1ccc(CN2C(=O)[C@H](CS)NC(=O)[C@@H]2Cc2ccc([N+](=O)[O-])cc2)cc1	47	1200
1100	COc1ccc(CSC[C@H]2C(=O)N[C@@H](CS)C(=O)N2Cc2ccc(OC)cc2)cc1	310	52
